# Reference: ChEMBL document CHEMBL1136250, “N1-benzenesulfonylgramine and N1-benzenesulfonylskatole: novel 5-HT6 receptor ligand templates” (Bioorg Med Chem Lett, 2003)
# System: not listed separately
# Assay: pA2 value was determined
# Conditions: not given
row,SMILES,pA2
1,Cc1cn(S(=O)(=O)c2ccc(N)cc2)c2ccccc12,7

# System: HEK293
# Assay: Inhibition of 5-HT stimulated cAMP production in HEK-5-HT6 cells
# Type: functional, cell-based
# Conditions: Homo sapiens
# Method in brief: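 HEK cells expressing 5-HT6 receptors; the compound was tested alone for agonist-induced cAMP production, and against 5-HT-stimulated cAMP production. IC50 was calculated for inhibition of the 5-HT-stimulated cAMP response.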
row,SMILES,IC50 [nM]
1,CN(C)Cc1cn(S(=O)(=O)c2ccccc2)c2ccccc12,880
2,Cc1cn(S(=O)(=O)c2ccc(N)cc2)c2ccccc12,320

# Molecular target: 5-hydroxytryptamine receptor 6 (Homo sapiens, UniProt P50406)
# Assay: Binding affinity towards human 5-hydroxytryptamine 6 receptor
# Conditions: not given
# Method in brief: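 Competition binding with [3H]LSD (1 nM final), 90 min at room temperature in 50 mM Tris–Cl, 10 mM MgCl2, 0.1 mM EDTA, pH 7.40; clozapine defines non-specific binding. Test agent 1–10,000 nM; Ki by LIGAND fitting, triplicate determinations.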
# Chain of 5-hydroxytryptamine receptor 6 (P50406 whole entry): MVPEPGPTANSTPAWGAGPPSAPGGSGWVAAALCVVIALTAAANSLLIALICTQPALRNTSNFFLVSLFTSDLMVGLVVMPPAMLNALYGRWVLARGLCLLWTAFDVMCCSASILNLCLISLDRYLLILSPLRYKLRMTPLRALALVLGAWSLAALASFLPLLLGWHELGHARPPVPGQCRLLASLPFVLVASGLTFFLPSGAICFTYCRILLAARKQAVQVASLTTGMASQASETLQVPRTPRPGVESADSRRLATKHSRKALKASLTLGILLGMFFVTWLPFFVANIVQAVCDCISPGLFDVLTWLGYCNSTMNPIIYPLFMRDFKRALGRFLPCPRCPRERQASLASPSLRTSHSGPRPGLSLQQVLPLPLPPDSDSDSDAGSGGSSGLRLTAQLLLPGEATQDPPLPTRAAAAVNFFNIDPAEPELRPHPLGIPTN
row,SMILES,Ki [nM]
1,COc1ccc2c(c1)c(CCN(C)Cc1ccccc1)cn2S(=O)(=O)c1ccc(N)cc1,3
2,CNCCc1cn(S(=O)(=O)c2ccccc2)c2ccc(OC)cc12,23
3,CC(=O)Nc1ccc(S(=O)(=O)n2cc(CCN(C)C)c3ccccc32)cc1,27
4,CCN(CC)CCc1cn(S(=O)(=O)c2ccc(NC(C)=O)cc2)c2ccccc12,90
5,CN(C)CCc1cn(S(=O)(=O)c2ccccc2)c2ccc(O)cc12,28
6,CCN(CC)CCc1cn(S(=O)(=O)c2ccc(N)cc2)c2ccc(OC)cc12,0.6
7,CCN(CC)CCc1cn(S(=O)(=O)c2ccc(NC(C)=O)cc2)c2ccc(OC)cc12,230
8,CCN(CC)CCc1cn(S(=O)(=O)c2ccccc2)c2ccc(OC)cc12,6.2
9,COc1ccc2c(c1)c(CCN(C)Cc1ccccc1)cn2S(=O)(=O)c1ccccc1,43
10,CCN(CC)CCc1cn(S(=O)(=O)c2ccc(N)cc2)c2ccccc12,0.6
11,COc1ccc2c(c1)c(CCN(C)C)cn2S(=O)(=O)c1ccc(NC(C)=O)cc1,34
